Source: PubChem
Mdm2 ligase inh – MDM2-luciferase reporter signal enhancers, primary screen, MDM2 E3 ligase inhibitor project, cell-based, luminescence, 1536-well; E3 ubiquitin-protein ligase Mdm2 (Homo sapiens), Q00987; cell-based MDM2 ubiquitination luciferase reporter, 2 h; 0 = plate control, 100 = twice control, blank-subtracted; signal enhancement, % at 5 µM; 0.11% of 210,000 active; AID 1230, 2008;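 active = signal enhancement of 30% or more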;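 note: luminescence tracks abundance of the self-degrading MDM2-luciferase fusion protein; higher signal means inhibition of MDM2 E3 ligase activity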
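test system = mammalian cells stably expressing self-ubiquitinating, self-degrading MDM2 E3–luciferase fusion | quantity = 2000 cells/well | incubation = cell settling 4 h, compound treatment 2 h, both 37 °C | signal = luminescence with SteadyLite reagent, 15 min at room temperature | evaluation = % enhancement relative to plate controls after blank subtraction | benchmarks = plate controls and plate blanks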
Cl transport mod – KCC2 cotransporter modulators, thallium flux, primary screen, cell-based, HEK293 KCC2, FluoZin-2 fluorescence, MLSMR | Solute carrier family 12 member 5 (Homo sapiens), Q9H2X9 | B-score of Tl+ flux slope (higher = more flux/activation; lower = inhibition) at 10 µM | 2.2% of 190,000 active | KCC2 cells, thallium flux FluoZin-2 fluorescence | AID 1456, 2008;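 active = thallium flux slope and its plate-corrected score both differing from the plate sample mean at a set confidence after two filtering rounds, in either direction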;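 note: slope of fluorescence scaled to starting intensity during 10 to 20 s after thallium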
ROMK primary – ROMK potassium channel modulators, primary screen, cell-based, thallium flux, MLSMR library; Tet-inducible ROMK, thallium flux fluorescence; actives lie on both sides; B-score at 10 µM; 2% of 130,000 active;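 active = signal ratio slope over the read window, or its plate-corrected B-score, at least 3 SD from the plate mean, either direction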;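 note: B-score of the F/F0 ratio slope over 7 to 12 s after thallium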
PKD1 inh – inhibitors of human PKD1 kinase, biochemical, fluorescence polarization | PKD1 kinase fluorescence polarization assay | inhibition, % (no concentration beside the values) | 0.056% of 200,000 active; in the data active = inhibition above about 50%
Target sequence (Q15139 whole entry, looked up): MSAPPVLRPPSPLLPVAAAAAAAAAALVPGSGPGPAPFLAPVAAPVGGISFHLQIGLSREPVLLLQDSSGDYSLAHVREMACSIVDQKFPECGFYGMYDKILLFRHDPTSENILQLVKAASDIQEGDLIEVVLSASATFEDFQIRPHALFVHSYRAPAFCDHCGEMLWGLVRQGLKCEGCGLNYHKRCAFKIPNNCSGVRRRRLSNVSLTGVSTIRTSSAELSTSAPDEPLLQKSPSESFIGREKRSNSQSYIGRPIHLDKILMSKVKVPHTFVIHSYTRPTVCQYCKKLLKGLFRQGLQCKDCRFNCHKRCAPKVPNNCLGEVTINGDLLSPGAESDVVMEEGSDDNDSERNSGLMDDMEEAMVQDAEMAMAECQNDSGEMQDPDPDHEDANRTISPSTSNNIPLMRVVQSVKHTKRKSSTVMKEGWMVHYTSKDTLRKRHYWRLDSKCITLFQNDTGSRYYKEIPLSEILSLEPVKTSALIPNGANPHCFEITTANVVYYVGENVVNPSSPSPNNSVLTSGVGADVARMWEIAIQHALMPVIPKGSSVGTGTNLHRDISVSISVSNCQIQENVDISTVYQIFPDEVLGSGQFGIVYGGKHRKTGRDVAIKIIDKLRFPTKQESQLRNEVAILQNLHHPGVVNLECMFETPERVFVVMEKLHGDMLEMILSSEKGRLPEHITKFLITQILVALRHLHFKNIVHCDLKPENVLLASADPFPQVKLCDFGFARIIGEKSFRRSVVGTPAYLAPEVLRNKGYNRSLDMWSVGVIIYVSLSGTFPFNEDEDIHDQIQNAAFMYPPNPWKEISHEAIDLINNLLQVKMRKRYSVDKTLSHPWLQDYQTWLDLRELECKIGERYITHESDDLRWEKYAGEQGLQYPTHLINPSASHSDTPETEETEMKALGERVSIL
Redox H2O2 prof – compounds producing H2O2 with reducing agent – biochemical, NIH compound library profiling, artefact control for MLSCN library redox annotation, primary screen. DTT-dependent redox cycling H2O2, phenol red/HRP absorbance; 100% = 100 µM peroxide control, 0% = buffer. activation, % at 10 µM. 0.03% of 200,000 active. AID 878, 2007;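 active = activation of at least 50% relative to the plate's high and low controls in the primary single-dose screen; inactive = activation below 50%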;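 note: compound incubated with DTT at 0.8 mM final as the reducing agent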
p97 ATPase inh – inhibitors of human p97 ATPase, primary screen, biochemical; recombinant p97 ATPase, Kinase-Glo ATP luminescence, 3 h; inhibition, % at 8 µM; Transitional endoplasmic reticulum ATPase (Homo sapiens), P55072; 0.42% of 220,000 active; in the data active = inhibition above about 15%;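 note: 0% = DMSO vehicle and 100% = wells lacking enzyme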
ROMK hit retest – ROMK channel modulator hit retest, confirmation, cell-based, thallium flux, duplicate, resupplied hits. normalized thallium flux (F/F0 slope) at 10 µM. 54% of 3,000 active. fluorescence ratio; active compounds read low. AID 1917, 2009. shares compounds with ROMK primary;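 active = Flux at 10 µM at least 3 SD below or above vehicle control mean in one or both replicates; inconclusive = no clear call, values can overlap the other calls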
* marks the source's active call; other numbers are inactive results; i = inactive; ? = inconclusive; / = not tested or not shown. In the library only some 3.4% were active in any assay of this set; here they are far more common.

SMILES | Mdm2 ligase inh | Cl transport mod | ROMK primary | PKD1 inh | Redox H2O2 prof | p97 ATPase inh | ROMK hit retest
COc1ccc(CNC(=O)CN(c2ccc(OC)cc2)S(=O)(=O)c2c(C)nn(C)c2C)cc1 | 0 | 0.13 | -0.17 | -11 | 0 | 6 | /
N#C/C(C(N)=O)=C1/CCc2ccccc2N1 | -17 | 0.41 | 4.7* | 21 | 0 | 2 | 0.088
S=C(Nc1ccc(Oc2ccccc2)cc1)N1CCN(c2ccccn2)CC1 | -17 | 0.014 | 2.6* | -5 | -1 | 6 | 0.082
O=C(Nc1nnc(N2CCCCCC2)s1)c1cc(-c2ccc(Br)cc2)on1 | -53 | 0.14 | / | -11 | -1 | -1 | /
CCCCOC(=O)Cn1c(=O)c2c(nc3n2CCCCN3c2ccc(C)cc2)n(C)c1=O | / | -1.5 | / | -2 | 2 | 4 | 0.061*
CSc1ccc(C#N)cc1NC(=O)c1ccccc1 | -20 | -1.1 | -0.55 | -2 | 0 | 2 | /
Cn1ncc(Br)c1C(=O)NC(=S)N1CCN(c2ccccn2)CC1 | -7 | 0.66 | 0.14 | -5 | 0 | 0 | /
Cc1ccc(C)c(NC(=O)COC(=O)c2cccc3c2C(=O)c2ccccc2C3=O)c1 | -5 | -2.5 | / | 0 | -1 | -2 | /
O=C(NC(=S)Nc1ccc(Cc2ccncc2)cc1)c1ccccc1F | -8 | 0.83 | 0.02 | -4 | 1 | 0 | /
Clc1ccc(CN2C3=NCCN3c3ccccc32)cc1Cl | -14 | -0.16 | -2.8* | -6 | 1 | 0 | 0.06*
O=S(=O)(NCc1ccccc1)NCc1ccccc1 | 23 | 0.27 | / | 1 | 0 | 3 | 0.083
CCOCCCNC(=O)/C(C#N)=C/c1ccc(C)o1 | -21 | 0.62 | -0.15 | -6 | 0 | 1 | /
COc1ccc(C(=O)/C(=C\c2ccco2)N2C=CC=CC2=C(C#N)C#N)cc1 | -15 | / | / | -3 | 2 | 5 | 0.038*
COc1ccc(-n2c(O)c(/C=N/NS(=O)(=O)c3ccc(C)cc3)c3ccccc3c2=O)cc1OC | 2 | -0.87 | -5* | -8 | -1 | 6 | ?
CCOC(=O)c1sc2nc3c(SCCC#N)cc(C(=O)c4cc(F)ccc4O)cn3c(=O)c2c1C | 1 | -0.00016 | -3.8* | -3 | 0 | 2 | 0.07
Cc1cc(C)c2cc(C(=O)Nc3ccccc3)[nH]c2c1 | -6 | -0.12 | / | / | / | 14 | 0.079
Cn1nnnc1SCCNCc1ccccc1F | -13 | / | / | 1 | 0 | 0 | /
CC1(C)Cc2c(c(-c3ccco3)[nH]c(=O)c2C#N)CS1 | -5 | 0.1 | -3.7* | -11 | -2 | 7 | 0.078
Cc1cc(N2CCOCC2)ccc1/C=C1\NC(=O)N(CC(=O)Nc2ccccc2C)C1=O | -8 | -0.0073 | 0.75* | -7 | 0 | 4 | ?
COc1ccc(OCC(=O)N2c3ccc(C)cc3C3CN(C)CCC32)cc1 (stereo not given) | -8 | -1.6 | 0.024 | -7 | 0 | -2 | /
Cc1oc2c(c(=O)c1C)C(=O)CC(c1ccccc1)C2 (stereo not given) | -17 | -0.2 | 0.15 | -12 | -2 | 2 | /
C=CCN1C(c2cccc(C(F)(F)F)c2)=CS/C1=C(/C#N)c1nnc(N2CCOCC2)n1-c1ccccc1 | 3 | -1.2 | -4.6* | 6 | 3 | -5 | 0.047*
O=C1N(Cc2cccnc2)C[C@@H]2C[C@@H](c3ccccc3C(F)(F)F)N3CCC[C@@]123 | -5 | -1.7 | / | / | / | 4 | /
COc1ccc(Nc2ccc(Nc3ccc(OC)cc3)nn2)cc1 | -5 | -0.017 | -0.15 | -6 | 0 | -2 | /
CCCCN=c1scc(-c2ccc3c(c2)NC(=O)CO3)n1N=C1CCCC1 | -4 | 1.1 | -0.18 | -6 | 0 | -5 | /
